Data set [1] has as its system Canis familiaris. As to the kind of experiment: Cardiovascular activity in dog assessed as increase in mean […] pressure at 3 mg to 5 mg/kg, iv by dose escalation study. The class given is functional, Canis lupus familiaris. The method, boiled down: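 Anesthetized mongrel dogs on sodium pentobarbital, mechanically ventilated, with left ventricular and arterial pressure transducers and ECG. Four dogs received 6 min iv infusions at escalating 0.3, 1, 3 and 5 mg/kg, 30 min apart; four control dogs received vehicle on the same schedule. Mean arterial pressure and dP/dt were recorded; plasma was sampled after each infusion.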

For data set [2], the target named is T1, Substance-K receptor (Homo sapiens) (UniProt P21452).
T1 sequence (whole entry): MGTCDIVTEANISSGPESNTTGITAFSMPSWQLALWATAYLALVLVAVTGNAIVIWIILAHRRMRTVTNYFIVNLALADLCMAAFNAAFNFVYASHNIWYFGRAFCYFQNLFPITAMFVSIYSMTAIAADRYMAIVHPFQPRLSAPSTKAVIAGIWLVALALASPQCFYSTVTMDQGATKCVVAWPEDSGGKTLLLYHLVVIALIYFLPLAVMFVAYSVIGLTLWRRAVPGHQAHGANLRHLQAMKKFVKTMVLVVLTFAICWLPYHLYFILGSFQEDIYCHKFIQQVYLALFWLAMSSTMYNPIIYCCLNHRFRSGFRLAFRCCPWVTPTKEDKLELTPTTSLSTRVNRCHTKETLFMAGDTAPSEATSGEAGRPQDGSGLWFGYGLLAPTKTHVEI
Nature of the data set: Inhibition of ligand binding in neurokinin 2 receptor. Set-up: scale not given: the % may be the effect or the level left. In outline:
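Screened at 10^-7 and 10^-5 M for binding inhibition, then taken to a dose–response on the human neurokinin 2 receptor. IC50 is based on two experiments.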

Data set [3] can be described thus: Plasma concentration in dog at 1 mg/kg after intravenous infusion for 30 mins. The data set is classed as ADME, organism-based, Canis lupus familiaris. On the set-up: dose 1 mg/kg, route intravenous.
Data set [4] deals with Canis familiaris. As to the kind of experiment: Effect on respiratory function in spontaneously breathing mongrel dog assessed as change in intrapleural pressure at 5 mg/kg after intravenous infusion for 60 mins (RVb= 18.5+/-19.9 %). The data set is classed as functional, Canis lupus familiaris.
Data set [5] has as its system Rattus norvegicus. As to the kind of experiment: Effect on acute renal function in rat assessed as change in urine phosphate level per 100 gm body weight at 30 mg/kg, po (RVb= 8.7+/-2.3 mg/dl). The data set is classed as functional.
In data set [6] the target is T2, Adenosine receptor A1 (Homo sapiens) (UniProt P30542).
T2 sequence (whole entry): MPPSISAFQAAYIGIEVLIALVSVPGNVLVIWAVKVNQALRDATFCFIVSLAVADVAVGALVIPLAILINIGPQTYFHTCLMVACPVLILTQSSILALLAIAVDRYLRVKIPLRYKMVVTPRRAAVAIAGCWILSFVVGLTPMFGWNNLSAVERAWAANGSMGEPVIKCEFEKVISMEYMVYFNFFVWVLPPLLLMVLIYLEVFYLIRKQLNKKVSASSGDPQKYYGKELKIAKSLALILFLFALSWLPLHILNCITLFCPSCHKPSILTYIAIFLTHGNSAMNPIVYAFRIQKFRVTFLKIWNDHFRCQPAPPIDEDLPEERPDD
As to the kind of experiment: Inhibition of ligand binding in adenosine A1 receptor. On the set-up: scale not given: the % may be the effect or the level left. In outline:
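Screened at 10^-7 and 10^-5 M for binding inhibition. Then run twice in a dose–response format on the cloned rat adenosine A1 receptor expressed in CHO cells to obtain Ki.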

In data set [7] the test system is Canis familiaris. As to the kind of experiment: Effect on respiratory function in spontaneously breathing mongrel dog assessed as change in respiration rate at 5 mg/kg after intravenous infusion for 15 mins (RVb= -6.4+/-4.0 %). The data set is classed as functional, Canis lupus familiaris.
Data set [8] deals with Canis familiaris. As to the kind of experiment: Effect on respiratory function in spontaneously breathing mongrel dog assessed as change in tidal volume at 5 mg/kg after intravenous infusion for 15 mins (RVb= 2.2+/-4.3 %). The data set is classed as functional, Canis lupus familiaris.
For data set [9], the system named is Canis familiaris. As to the kind of experiment: Effect on respiratory function in spontaneously breathing mongrel dog assessed as change in heart rate at 5 mg/kg after intravenous infusion for 30 mins (RVb= -0.9+/-3.8 %). The data set is classed as functional, Canis lupus familiaris.
Data set [10] can be described thus: Plasma concentration in spontaneously breathing dog at 5 mg/kg, iv after 30 mins. The class given is ADME, organism-based, Canis lupus familiaris. On the set-up: dose 5 mg/kg, route intravenous. The method, boiled down:
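Spontaneously breathing, barbiturate-anesthetized mongrel dogs (n = 4) infused iv at 5.0 mg/kg over 6 min. Total pooled plasma concentrations taken at 6, 15, 30 and 60 min.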

Data set [11] deals with Rattus norvegicus. Nature of the data set: Anxiolytic activity in rat assessed as increase in time spent on open arm at 18 mg/kg, po by elevated plus-maze test. The data set is classed as functional, organism-based. Set-up: dose 18 mg/kg. In outline: (§1)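 Rat elevated plus maze: percent of test time spent in the open arms. Oral dosing in 0.25% Methocel 60 min before testing; n = 12 per dose, mean ± SEM. Analysed by ANOVA followed by Fisher's LSD comparisons against vehicle.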

Data set [12] deals with Rattus norvegicus. As to the kind of experiment: Anxiolytic activity in rat assessed as increase in time spent on open arm at 30 mg/kg, po by elevated plus-maze test. The class given is functional, organism-based. On the set-up: dose 30 mg/kg. In outline: as §1
Data set [13] has as its system Rattus norvegicus. As to the kind of experiment: Ex vivo receptor occupancy of CRF receptor in rat brain at 3 mg/kg, po by [125I]sauvagine binding and autoradiography relative to control. The data set is classed as functional. In outline:
(§2)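 Rats were given 0.3, 1, 3, 10 or 30 mg/kg po in 0.25% Methocel 60 min before sacrifice. Brains were removed, sectioned and frozen at −80 °C. Ex vivo CRF receptor binding gave occupancy relative to vehicle-treated rats, reported as mean ± SEM.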

Data set [14] has as its system Rattus norvegicus. As to the kind of experiment: Ex vivo receptor occupancy of CRF receptor in rat brain at 10 mg/kg, po by [125I]sauvagine binding and autoradiography relative to control. The class given is functional. The method, boiled down: as §2
The subject of data set [15] is Rattus norvegicus. Nature of the data set: Ex vivo receptor occupancy of CRF receptor in rat brain at 30 mg/kg, po by [125I]sauvagine binding and autoradiography relative to control. The class given is functional. The method, boiled down: as §2
Data set [16] has as its system Rattus norvegicus. As to the kind of experiment: Toxicity in rat assessed as total distance traveled at 1 mg/kg, po after 1 hr by spontaneous locomotor test. The data set is classed as organism-based. On the set-up: dose 1 mg/kg, route oral. The following applies: in vivo. In outline:
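Spontaneous locomotor activity in rats dosed po in 0.25% Methocel 1 h pretest; doses up to 100 mg/kg. Compared with the vehicle (zero dose) group, mean ± SEM, N = rats.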

Data set [17] is described as follows: Volume of distribution at steady state in rat at 1 mg/kg, iv and 5 mg/kg, po. The following applies: in vivo, read-out: Vdss. The class given is ADME, organism-based. In outline: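 Rats (n = 3) dosed iv at 1 mg/kg in 10% DMAC, 70% propylene glycol and deionized water, and orally at 5 mg/kg in 0.5% methylcellulose.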
Data set [18] in a line: AUC (0 to infinity) in chimpanzee at 0.5 mg/kg, iv. The class given is ADME, organism-based, Pan troglodytes. On the set-up: time infinity, dose 0.5 mg/kg, route intravenous. The settings on record: plasma. The method, boiled down:
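Chimpanzee PK. Oral: 1 mg/kg in two alert animals, given as a 1 mg/mL suspension in 50–50 (v/v) 0.5% methylcellulose/Tang orange juice with 1% Tween-80. IV: 0.5 mg/kg in one animal in 10% DMAC, 70% propylene glycol and deionized water, infused over 10 min (0.2 mL/kg). EDTA blood was taken predose and at 2–96 h; iv sampling added 6, 15 and 30 min.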

The nature of data set [19]: Elimination half life in chimpanzee at 0.5 mg/kg, iv. The class given is ADME, organism-based, Pan troglodytes. The following applies: in vivo, read-out: beta t1/2 (converted). On the set-up: dose 0.5 mg/kg, route intravenous. The method, boiled down: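 One chimpanzee received 0.5 mg/kg iv over 10 min (0.2 mL/kg) in 10% DMAC, 70% propylene glycol and deionized water. Blood was drawn into EDTA predose and at 6, 15, 30 min and 2, 4, 6, 9, 12, 24, 36, 48, 72 and 96 h.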

Activity calls are given as the source filed them. The rule behind the calls is not given here.

A word on the AUC(0-inf): it is the area under the concentration-time curve extrapolated to infinity. Turning to `CC[C@@H](C)Nc1nc(C)nc2c(-c3ccc(OC)nc3C)c(C)nn12` [PEXACERFONT], the Activity with Canis familiaris [1] is 10 mmHg; in data set [2] it was 80%; in the data set on Canis familiaris [4] it was 0.7%; in the data set on Rattus norvegicus [5], 4.6 mg/dL; in data set [6], 90%; with Canis familiaris [7] it was -3.1%. The Activity is given as 4.3% with Canis familiaris [8]; -2.5% in the data set on Canis familiaris [9]; 59% with Rattus norvegicus [13]; 69% in the data set on Rattus norvegicus [14]; 85% in the data set with Rattus norvegicus [15]; 4106 cm with Rattus norvegicus [16]. Moreover, the figures for the concentration at 0.5 h in data set [3] and in data set [10] were 473 nM and 412 nM, respectively. Moreover, the result in the data set on Rattus norvegicus [11] and with Rattus norvegicus [12] was Active. The Vd in [17] came out at 14.9 L/kg. For the same compound, in data set [18], the total exposure AUC(0-inf) is 11.9 µM·h. Further, in data set [19], the half-life was 30 h.

The values above are taken from ChEMBL document CHEMBL1138476 (J Med Chem, 2009).
